From PubChem BioAssay
CSN deneddyl inh = inhibitors of CSN-mediated cullin deneddylation, primary screen, biochemical, fluorescence polarization, uHTS; COP9 signalosome complex subunit 5 (Homo sapiens), Q92905; Purified CSN, SCF-Nedd8-OG deneddylation; inhibition, % at 12.5 µM; 360,000 tested, 0.38% active;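 active = pattern-corrected inhibition above about 35%, with an unprinted fluorescence ratio check between 0.5 and 1.5, limit read from the data, passing the limit was not always enough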
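Assay system: purified human Csn5 enzyme expressed in HEK293T cells; measure: % inhibition; also added: SCFSkp2-Nedd8OG substrate at 10 nM final; technique: fluorescence polarization; times: reaction 90 min, room temperature; medium: Tris buffer pH 7.5, NaCl, DTT, Tween-20, trehalose, ovalbumin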
TPT1 inhibitor = Candida albicans TPT1 enzyme inhibitors, primary screen, biochemical, fluorescence polarization; recombinant caTPT1, FP RNA substrate dephosphorylation; inhibition, % at 5 µM; 300,000 tested, 0.81% active;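 active = inhibition above the mean of all tested compounds plus 3 SD, set per screening campaign, cut at about 24% in these data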
Rpn11 inh = Rpn11 (PSMD14) deubiquitinase inhibitors, primary screen, biochemical, fluorescence polarization, uHTS; calls only at 20 µM; 26S proteasome non-ATPase regulatory subunit 14 (Homo sapiens), O00487; 360,000 tested, 0.59% active; human 26S proteasome, Ub4-pepOG fluorescence polarization; 20S core pre-blocked with epoxomicin;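 active = inhibition at 20 µM, scaled to each plate's controls, above about 33%, limit read from the data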
CRFBP-R2 agonist = agonists of CRF-BP/CRF-R2 complex, primary screen, cell-based, HEK293, calcium dye fluorescence, uHTS; CRF-binding protein / CRF receptor 2 complex (human); calcium dye fluorescence (FLIPR); percent of saturating CRF peptide response; activation, % at 13.2 µM; 350,000 tested, 0.46% active; AID 588473, 2011;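 active = activation of at least 50%, plus an integration ratio under a set limit after plate pattern correction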
HNF4A DNA FP = change in binding of human HNF4A to DNA, primary screen, biochemical, fluorescence polarization, FITC-DNA | AID 1224865, 2016 | activity change, % at 10 µM | 360,000 tested, 0.3% active | 1 h; in the data active = activity change above about 30%, passing the limit was not always enough
Target sequence (P41235 whole entry, looked up): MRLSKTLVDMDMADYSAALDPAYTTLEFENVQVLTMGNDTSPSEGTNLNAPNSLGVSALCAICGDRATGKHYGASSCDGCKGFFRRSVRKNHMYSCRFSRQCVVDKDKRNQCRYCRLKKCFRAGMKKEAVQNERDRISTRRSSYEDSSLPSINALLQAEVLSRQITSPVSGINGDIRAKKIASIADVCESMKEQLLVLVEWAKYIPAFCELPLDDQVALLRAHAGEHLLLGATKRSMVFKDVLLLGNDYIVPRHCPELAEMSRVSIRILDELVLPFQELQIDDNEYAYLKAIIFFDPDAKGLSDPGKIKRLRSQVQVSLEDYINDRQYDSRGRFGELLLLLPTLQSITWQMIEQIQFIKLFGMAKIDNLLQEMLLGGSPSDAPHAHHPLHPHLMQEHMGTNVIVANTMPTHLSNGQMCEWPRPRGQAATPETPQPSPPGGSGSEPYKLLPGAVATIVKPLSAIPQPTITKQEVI
CRFR2-BP antag = antagonists of CRF-BP/CRF-R2 complex, primary screen, cell-based, HEK293, calcium dye fluorescence, uHTS | CRF-induced calcium fluorescence | 350,000 tested, 0.59% active | inhibition, % at 11.8 µM;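 active = inhibition of the ligand-induced calcium signal above about 50% at the single tested concentration, limit read from the data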
Of the large screens only hits and unclear results are named; the others gave an inactive call. Most compounds without a hit are left out; they make up all but 2.3% or so of the library.

COc1ccc(-c2cc(NC=O)c3ncc(-c4cccc(OC)c4)n3c2)cc1	none (no result: TPT1 inhibitor, CRFBP-R2 agonist, CRFR2-BP antag)
O=C(CSCc1ccccc1)Nc1cc([N+](=O)[O-])ccc1F	CRFR2-BP antag 84.6
Cn1c(SCC(=O)NC(C)(C)C)nnc1-c1cccc(NC(=O)c2ccccc2F)c1	none
N/C(=N\OC(=O)Oc1ccccc1)c1ccc([N+](=O)[O-])cc1	none
COc1ccc(/C=C2\N=C3CCCCCN3C2=O)cc1OC	none
O=C(COC(=O)/C=C/c1ccc([N+](=O)[O-])cc1)Nc1ccc(F)cc1	CSN deneddyl inh 42.0 (no result: TPT1 inhibitor)
CCC(Sc1ncccn1)C(=O)Nc1cc(C)on1 (stereo not given)	none
CN(C)/C=C1\C=C2C(=O)c3ccccc3N2C1=O	CRFBP-R2 agonist 217
O=C(NNC(=S)NC(=O)C12CC3CC(CC(C3)C1)C2)c1ccncc1	CRFBP-R2 agonist 139
CCCn1c(=O)c(C(=O)NNC(=O)c2ccccc2Cl)c(O)c2ccccc21	CRFBP-R2 agonist 66.3
Cc1cc(Br)ccc1NC(=O)C(C)c1ccc([N+](=O)[O-])cc1 (stereo not given)	none
CCN1C(=O)[C@@H]2[C@@H]3CN(S(=O)(=O)c4ccc(C)cc4)[C@@H](c4cccc5ccccc45)[C@@H]3C(=O)C[C@@H]2C1=O	none (no result: TPT1 inhibitor, CRFBP-R2 agonist, CRFR2-BP antag)
COc1cc(-c2ccc3cc(OC)c(OC)c(OC)c3c2)cc(OC)c1OC	CRFR2-BP antag 58.2 (no result: TPT1 inhibitor)
O=C(N/N=C/c1cccnc1)c1ccccc1Cl	none
CC(C)c1cccc(-c2ccc3c(c2)S(=O)(=O)c2cccc(C(=O)O)c2C3=O)c1	none (no result: TPT1 inhibitor)
S=c1[nH]nc(C2CCCCC2)n1/N=C/c1ccc(Br)cc1	none
Cc1onc(-c2ccccc2)c1C(=O)NNC(=S)NC(=O)c1ccc(Br)cc1	CRFBP-R2 agonist 150.3
CC1(C(=O)NC(=S)NNC(=O)c2ccncc2)CCCCC1	CRFBP-R2 agonist 81
C#CCOCCOCCOCCNc1nc(N2CCN(C(=O)CCCCCCCCCCNC(=O)Cn3cc(C[C@@H](C)O)nn3)CC2)nc(N2CCN(C(=O)CCCCCCCCCCNC(=O)[C@H](CCCCN)n3cc(C[C@@H](C)CC)nn3)CC2)n1	CSN deneddyl inh 86.8
O=C1C2C3C=CC(C3)C2C(=O)N1CCCO (stereo not given)	CRFR2-BP antag 69
Cc1cc(N2CCCCC2)nc(SCc2ccc(C#N)cc2)n1	none
O=C(Nc1ccccn1)c1ccc(Cl)c(S(=O)(=O)N2CCCCCC2)c1	none
O=C(/C=C/Nc1ccccc1)c1ccccc1	none
COc1ccc(OC)c(C2CC(=O)OC3=C2C(=O)CC(C)(C)C3)c1 (stereo not given)	none
COc1ccc(Oc2nccc(-c3ccccc3)c2C#N)cc1	CRFR2-BP antag 71
N=C(N1CCCc2ccccc21)N1CCCc2ccccc21	none (no result: TPT1 inhibitor)
COc1ccccc1NC(=O)CCSc1nnnn1C	CRFBP-R2 agonist 121
O=C(CN1C(=O)NC2(CCCC2)C1=O)Nc1nc(-c2ccc(F)c(F)c2)cs1	none (no result: TPT1 inhibitor)
Cc1cccc(C(P(=O)(c2ccccc2)c2ccccc2)P(=O)(c2ccccc2)c2ccccc2)n1	none
CCCCc1c(C)nc2ccc(Br)cc2c1SC(N)N	none (no result: TPT1 inhibitor)
CCCCCN(C(=O)CN1CCC(Cc2ccccc2)CC1)c1c(N)n(CCCC)c(=O)[nH]c1=O	HNF4A DNA FP 36.6
Cc1ccc(C(=O)NC(=S)NNC(=O)COc2ccccc2C)cc1	CRFBP-R2 agonist 114.0, HNF4A DNA FP 26.7
Clc1ccccc1Cn1c(/C=C/c2ccco2)nc2ccccc21	CSN deneddyl inh 35.9 (not shown: Rpn11 inh)
CN(C)CCCNC(=O)CC1C[C@H](C(=O)N2CCOCC2)[C@@]2(CCC3CCCC3)c3[nH]c4ccccc4c3CCN2C1=O (stereo not given in full)	none (no result: TPT1 inhibitor)
CN(C)c1ccc(/C=C/C(=O)c2ccc(O)cc2)cc1	CRFBP-R2 agonist 156.0 (not shown: TPT1 inhibitor, Rpn11 inh)
O=c1cc(-c2ccccc2)[nH]n1-c1ccc([N+](=O)[O-])cc1	CRFR2-BP antag 51.0
CN(C)c1ccc(CNC(=O)CC[C@H]2O[C@@H](n3cnc4c(NC(=O)c5ccccc5)ncnc43)[C@H](O)[C@@H]2O)cc1	none (no result: TPT1 inhibitor, CRFBP-R2 agonist, CRFR2-BP antag)
COc1cc(CCC(=O)NC2(C)CCS(=O)(=O)C2)cc(OC)c1OC (stereo not given)	CRFR2-BP antag 53 (no result: TPT1 inhibitor)
Cc1ccc2c(c1)C(c1ccc(N3CCOCC3)cc1)=NNC(c1cccs1)=N2	none
O=C(/C=C/c1ccco1)Nc1cccnc1	none
COc1ccccc1N1C(C)=CC(=C(C#N)c2nc3ccccc3s2)C=C1C	CRFBP-R2 agonist 109
Cc1cccc(C(=O)N2CCc3ccccc3C2)c1[N+](=O)[O-]	CRFR2-BP antag 85.2
Cc1ccc(CN2CCN(/N=C/C(Br)=C\c3ccccc3)CC2)cc1	CRFBP-R2 agonist 129
Cc1nc2c3cc(F)ccc3n(Cc3ccc(F)cc3)c2s1	none
COc1ccc2c(c1)c(=O)oc1c(C)c(OCC(=O)N3CCc4ccccc4C3)ccc12	CSN deneddyl inh 36
O=C1/C(=C/c2ccc3c(c2)OCO3)Oc2cc(OCC(=O)N3CCC[C@H]3C(=O)O)ccc21	none
COc1cccc(CNc2ncnc3cc(OC)c(OC)cc23)c1	none
O=C(O)c1ccc(S(=O)(=O)/N=C2\C=C(Nc3ccccc3F)C(=O)c3ccccc32)cc1	none
Cc1ccccc1-c1n[nH]c(=S)n1/N=C/c1c(C)nn(-c2ccccc2)c1C	CRFR2-BP antag 71
CC(C)(C)NCC(O)Cn1cc(C=O)c2ccccc21 (stereo not given)	none
Cc1cc(C)c[n+](C2=C([O-])c3ccccc3C(=O)/C2=N\S(=O)(=O)c2cccs2)c1	none
Fc1ccc2c(c1)C(c1ccc(N3CCOCC3)cc1)=NNC(c1cccs1)=N2	Rpn11 inh active
O=C(c1ccccc1[N+](=O)[O-])N1CCc2ccccc2C1	none
Cc1ccc(OCC(=O)NNC(=S)NC(=O)C(C)(C)C)c(Br)c1	CRFBP-R2 agonist 84.5
CC1Sc2ccc(S(=O)(=O)N3CCC(C(=O)NCC(C)c4ccccc4)CC3)cc2NC1=O (stereo not given)	CRFR2-BP antag 53
CCOC(=O)c1ccc(NC(=O)Nc2ccc3c(c2)OCCO3)cc1	none
CC(=O)NC(Cc1ccc(C)cc1)C(=O)NC1CCN(c2ncccc2[N+](=O)[O-])CC1 (stereo not given)	CRFR2-BP antag 60.0
CCOc1cc(/C=C2/C(=N)N3C(=NC2=O)SN=C3S(C)(=O)=O)ccc1OC(=O)c1ccco1	Rpn11 inh active
CC(C)(C)C1CCc2c(sc(NC(=O)C3CC=CCC3C(=O)O)c2C#N)C1 (stereo not given)	CRFR2-BP antag 61
Cc1ccc(NC(=O)C(C)N=C2NS(=O)(=O)c3ccccc32)cc1 (stereo not given)	none
